Target: T1, Aromatase (Homo sapiens, UniProt P11511)
T1 sequence (P11511 whole entry): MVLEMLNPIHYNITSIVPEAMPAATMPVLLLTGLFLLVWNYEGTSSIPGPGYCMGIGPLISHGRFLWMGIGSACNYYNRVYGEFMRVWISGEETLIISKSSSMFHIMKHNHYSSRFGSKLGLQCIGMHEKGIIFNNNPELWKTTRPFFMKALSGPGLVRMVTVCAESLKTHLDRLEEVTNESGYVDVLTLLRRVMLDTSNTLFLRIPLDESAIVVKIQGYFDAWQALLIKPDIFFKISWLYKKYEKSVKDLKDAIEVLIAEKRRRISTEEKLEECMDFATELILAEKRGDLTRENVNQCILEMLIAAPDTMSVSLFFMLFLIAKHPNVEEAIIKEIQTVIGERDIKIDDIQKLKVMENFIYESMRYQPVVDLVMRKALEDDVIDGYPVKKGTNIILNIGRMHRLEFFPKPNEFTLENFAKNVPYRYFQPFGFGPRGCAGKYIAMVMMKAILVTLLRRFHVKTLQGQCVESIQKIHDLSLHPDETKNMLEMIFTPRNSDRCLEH
Experiment: Inhibition of aromatase in human SKBR3 cells by tritiated water release assay
Method in brief: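 Subconfluent SK-BR-3 cells were switched to defined DMEM/F12 (human albumin, transferrin, insulin) and treated 24 h at five concentrations in triplicate (0.1% DMSO vehicle). They were then incubated 3 h with 100 nM [1β-3H]-androstenedione. TCA-precipitated medium was chloroform-extracted and charcoal-treated, and 3H2O counted as pmol/h/10^6 cells, normalized by DNA assay. IC50 was taken from sigmoidal dose–response fits.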

Compound	IC50 [µM]
COc1cc([N+](=O)[O-])ccc1NS(C)(=O)=O [N-(2-methoxy-4-nitrophenyl)methanesulfonamide]	> 25
COc1cc([N+](=O)[O-])ccc1N(C)S(C)(=O)=O [N-methyl-N-(2-methoxy-4-nitrophenyl)methanesulfonamide]	> 25
